From PubChem
The list is not random: actives were taken first. Their share in the collection is about 0.73%.
DDE Tn7 FP inh – disrupts Tn7 cyclic peptide binding to fibrin D-Dimer-E complex. FP displacement of FITC-Tn7 peptide from fibrin DD(E); 0% = median of compound wells per plate. inhibition, % at 8.3 µM. 370,000 compounds, 0.13% hits. AID 720508;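 active = inhibition above the mean of compounds falling within the control limits plus 3 SD of them, cut at about 14% in these data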;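 note: 0% = plate median of compound wells and 100% = 10 µM Aha-Tn7 peptide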
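System: human fibrin DD(E); quantity: Fibrin-DD(E) at 2 µM final; also added: fluorescent Tn7 probe at 0.1 µM; compound dosing: single nominal test concentration of 8.3 µM per compound; schedule: 10 min preincubation, 3 h with tracer, room temperature; detection: fluorescence polarization of the labelled Tn7 tracer; repeats: one replicate per compound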
Keap1-Nrf2 PPI – Keap1-Nrf2 (human) interaction inhibition; Q14145; Keap1 Kelch-Nrf2 peptide fluorescence polarization, 1536-well; inhibition, % at 9.4 µM; 340,000 compounds, 0.15% hits; in the data active = inhibition above about 12%;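 note: human Keap1 Kelch domain with fluorescein labeled Nrf2 9mer peptide probe; 0% = neutral control wells and 100% = peptide positive control; higher means more block of Keap1 binding to Nrf2 peptide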
Target sequence (Q14145 whole entry, looked up, the tested form may be a part): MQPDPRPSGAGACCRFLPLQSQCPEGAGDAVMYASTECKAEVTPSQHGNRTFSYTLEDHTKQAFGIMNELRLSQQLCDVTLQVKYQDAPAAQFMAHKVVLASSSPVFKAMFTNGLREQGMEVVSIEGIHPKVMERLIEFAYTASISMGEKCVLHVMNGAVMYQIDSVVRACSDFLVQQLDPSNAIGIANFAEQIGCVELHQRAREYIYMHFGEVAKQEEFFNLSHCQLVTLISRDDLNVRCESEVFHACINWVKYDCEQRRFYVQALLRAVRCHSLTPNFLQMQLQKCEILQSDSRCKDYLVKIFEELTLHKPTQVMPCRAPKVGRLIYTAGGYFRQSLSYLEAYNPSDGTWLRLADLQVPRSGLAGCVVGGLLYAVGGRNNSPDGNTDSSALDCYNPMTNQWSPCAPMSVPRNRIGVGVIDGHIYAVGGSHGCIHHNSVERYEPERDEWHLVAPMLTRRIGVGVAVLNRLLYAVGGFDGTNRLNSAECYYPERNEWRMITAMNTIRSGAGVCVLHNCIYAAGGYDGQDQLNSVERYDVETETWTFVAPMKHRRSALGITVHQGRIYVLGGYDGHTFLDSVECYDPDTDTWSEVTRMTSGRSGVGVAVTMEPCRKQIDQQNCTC
RTF Ca sens act – cardiac RTF calcium sensitization. 340,000 compounds, 0.24% hits. IANBD-labeled TnC RTF fluorescence at EC20 calcium; 0% EC20 calcium, 100% full calcium. activation, % at 7.2 µM. P19429+P45379;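 active = activation above the mean over all tested compounds plus 3 SD, cut at about 30% in these data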;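 note: rise in fluorescence read as greater calcium sensitivity of cardiac thin filaments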
C-LANA FP – inhibitors of KSHV LANA C-terminal domain DNA binding; MBP-C-LANA/FAM-LBS DNA binding, fluorescence polarization; inhibition, % at 9 µM; 340,000 compounds, 0.078% hits; AID 504423;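 active = highest replicate inhibition at or above 60% at 9 µM, even if other replicates fall short; inactive = all replicates below 60% inhibition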;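 note: 0% = neutral control wells and 100% = 4 µM acridine orange control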
Tn6 DDE FP – inhibitors of Tn6 peptide binding to human fibrin DD(E) | P02675 | Fibrin DD(E) TRITC-Tn6 fluorescence polarization displacement | inhibition, % at 8.3 µM | 370,000 compounds, 0.21% hits;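 active = inhibition above a per-campaign cutoff: mean of compounds within control limits plus 3 SD, cut at about 15% in these data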;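 note: 0% = median of all compound wells on the plate and 100% = blocking peptide control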
RTF Ca sens inh – cardiac RTF calcium desensitization | P19429+P45379 | IANBD-labeled cardiac RTF, Ca2+ fluorescence | inhibition, % at 7.15 µM | 340,000 compounds, 0.12% hits;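 active = inhibition above the mean inhibition of all tested compounds plus 3 SD, cut at about 17% in these data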;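 note: assay run at fixed EC70 calcium of 1.6 mM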
* hit, by the source's call; i = inactive; nt = not tested or not shown.

SMILES	DDE Tn7 FP inh	Keap1-Nrf2 PPI	RTF Ca sens act	C-LANA FP	Tn6 DDE FP	RTF Ca sens inh
Cc1cc(Br)c2c(c1)C(O)(N1CCCCC1C)C(=O)N2 (centres undefined)	5.8	-5.3	30.2*	0.3	0.3	-3.2
COC(=O)C1=C(C)N(Cc2ccccc2C(F)(F)F)C(=NCc2ccccc2C(F)(F)F)NC1c1cccc(C(F)(F)F)c1 (centres undefined)	9.2	nt	nt	nt	1.4	nt
CCOC(=O)C1Nc2ccccc2C2C(O)C(O)CC12 (centres undefined)	2.2	3.0	79.9*	54.1	-2.4	-72.6
CCCCCOc1ccc(/C=N/NC(=O)CSc2nnc(-c3ccc(OC)cc3)n2-c2ccc(C)cc2)cc1	1.4	nt	nt	nt	-5.9	nt
O=C(CN1C(=O)C2CCCCN2C(=O)c2ccccc21)N1CCCC1 (centres undefined)	-1.9	nt	nt	nt	1.5	nt
CCCCn1c(=O)[nH]c2nc3cc(NC(C)=O)ccc3nc2c1=O	-2.7	-4.9	5.8	3.5	-1.0	-8.6
COC(=O)C1=C(C)N(Cc2ccccc2C(F)(F)F)C(=NCc2ccc(OC)cc2)NC1c1ccc(C(F)(F)F)cc1 (centres undefined)	8.4	nt	nt	nt	-1.8	nt
COc1ccc(-c2csc(NC(=O)CSc3nc(C)nc4sc(C(=O)O)c(C)c34)n2)cc1	1.9	2.0	0.1	102.7*	3.5	2.8
Oc1ccc(N=Cc2ccc(-c3cccs3)s2)cc1	-5.4	-7.4	-6.3	-1.0	18.5*	-1.3
NS(=O)(=O)c1ccc(N2N=C(c3ccccc3)CC2c2ccccc2)cc1 (centres undefined)	-5.4	1.9	43.1*	-2.0	-2.4	-48.0
CC1CCC2(CC1)CCC2NCc1ccc(Cl)c(Cl)c1 (centres undefined)	4.3	nt	nt	nt	-1.4	nt
CCOC(=O)Nc1cc(=O)c([N+](=O)[O-])c(N)[nH]1	-5.9	nt	nt	nt	1.9	nt
CCn1nc(C(=O)OCC(=O)c2c[nH]c3ccccc23)c2ccccc2c1=O	9.4	-5.2	7.0	2.2	0.8	-8.1
CCN(CC)c1ccc2cc(C(=O)NCc3ccc(F)cc3)c(=N)oc2c1	-5.2	-240.7	266.6*	-24.9	0.3	-81.5
COc1cccc(OC)c1C(=O)Nc1sc2c(c1C(N)=O)CCN(Cc1ccccc1)C2	-0.8	-2.3	2.1	0.0	5.0	-9.4
CSCC[C@@H](CO)NC(=O)[C@H]1O[C@@H](n2ccc(=O)[nH]c2=O)[C@H](O)[C@@H]1O	2.2	nt	nt	nt	3.5	nt
COc1cccc(CO[C@H]2C=C[C@@H](c3ccccc3)O[C@@H]2CO)c1	1.9	nt	nt	nt	9.4	nt
CN1CCN(c2nc3c(c(=O)n(C)c(=O)n3C)n2Cc2ccccc2F)CC1	-3.0	0.6	52.2*	1.3	-1.1	4.3
N=C1/C(=C\c2coc3ccc(O)cc3c2=O)C(=O)N=C2SC=CN12	-6.9	-7.6	151.7*	27.4	-7.6	-218.1
O=C(N/N=C/c1sc(N2CCOCC2)nc1-c1ccccc1)c1ccccc1O	-1.1	-5.3	-14.5	-1.4	-4.3	-7.6
Cc1nn(Cc2c(F)c(F)c(F)c(F)c2F)c(C)c1NC(=O)c1nn(C)c(C)c1Br	-7.5	2.3	46.5*	-0.8	1.2	1.9
Cc1ccsc1C1C=C(c2cccc(Br)c2)Nc2ncnn21 (centres undefined)	nt	6.8	46.4*	19.9	nt	-58.5
CC(C)CSC1=NSC2=NC(=O)/C(=C\c3coc4ccccc4c3=O)C(=N)N12	-0.7	-121.7	662.2*	5.5	-2.3	i
N#CC1=C(N)SC(N)=C(C#N)C1CCc1ccccc1	-11.3	-21.2	39.1*	-4.5	1.2	-55.1
O=C(CSc1nnc(-c2ccccc2)c2ccccc12)NCCN1C(=O)CSC1=O	-9.9	-5.2	5.8	-0.2	5.8	-6.7
SMILES	DDE Tn7 FP inh	Keap1-Nrf2 PPI	RTF Ca sens act	C-LANA FP	Tn6 DDE FP	RTF Ca sens inh
O=C(CSC1=NNC(c2ccccn2)S1)Nc1ccccc1 (centres undefined)	-8.7	-4.1	0.4	-0.1	3.8	0.3
NC(=O)c1c(NC(=O)C2COc3ccccc3O2)sc2c1CCN(Cc1ccccc1)C2 (centres undefined)	-9.9	-2.0	38.0*	23.4	2.8	-76.8
Cc1cc2nc(-c3ccc(SCC(=O)Nc4ccc(S(=O)(=O)NC5CC5)cc4)nc3)[nH]c2cc1C	-6.0	-12.8	-3.9	0.6	28.6*	-5.9
O=C(O)Cc1ccc(N=Nc2c(O)c(C(=O)O)cc3ccccc23)cc1	7.1	-1.9	-19.2	91.7*	-8.8	16.6
CCN(C(=O)[C@@H](C1CC1)[C@@H](O)c1ccc(C(C)=O)cc1)c1ccccc1	-2.6	nt	nt	nt	3.8	nt
CCCCN1C(=O)/C(=C/C=C2\Oc3ccccc3N2CC)SC1=S	0.1	-8.4	186.0*	0.5	0.6	-240.7
CC(C)(C)c1ccc(C(=O)n2cnc3ccccc32)cc1	8.5	-3.6	49.6*	7.3	-5.7	-1.1
Cc1cc(S(=O)(=O)NC2CCN(Cc3ccccc3)CC2)c(C)cc1Cl	9.3	-0.4	1.1	82.2*	-5.1	-5.8
CCOC(=O)C1=NOC(C(C)=O)(C(=O)Nc2cc(C)cc(C)c2)C1 (centres undefined)	6.9	nt	nt	nt	4.3	nt
CC(=O)c1ccc(C(=O)Nc2sc3c(c2C(N)=O)CCN(Cc2ccccc2)C3)cc1	-6.6	-4.0	102.3*	8.7	-6.4	-160.5
Cc1ccc(-c2c(C(=O)NC3CCCC3)oc(=O)c3ccccc23)cc1	-4.0	nt	nt	nt	-6.8	nt
CCC(=Nc1ccc(N)cc1)C1=C(O)C(C(=O)OC)C(C)(C)CC1=O (centres undefined)	7.2	-0.3	-2.8	3.4	125.2*	-1.4
CSC1=NSC2=NC(=O)/C(=C\c3coc4ccccc4c3=O)C(=N)N12	-2.2	-74.7	192.9*	11.9	2.2	-142.8
O=C(NCCNS(=O)(=O)c1ccc(C(F)(F)F)cc1)N1CCOCC1	-0.2	-4.0	-0.2	1.2	1.0	-4.0
CCN(CCCNC(=O)C1c2ccccc2C(=O)N(CCOC)C1c1ccc(F)cc1)Cc1ccccc1 (centres undefined)	1.9	3.1	0.8	83.2*	-1.9	-8.6
O=C(N/N=C/c1sc2ccccc2c1O)c1ccccc1	nt	-52.1	47.1*	-15.8	nt	-45.9
Cc1ccc(-n2c(SCC(=O)c3ccc(F)cc3)nnc2-c2cccnc2)cc1	0.2	nt	nt	nt	-2.3	nt
COCC(=O)N(c1ccc(C(C)(C)C)cc1)C(C(=O)NC(C)(C)C)c1cccnc1 (centres undefined)	2.3	nt	nt	nt	4.3	nt
COc1ccc(C(=O)C2(C(=O)NCCO)CC(c3ccccn3)=NO2)cc1 (centres undefined)	2.4	nt	nt	nt	0.8	nt
CC(C)CNC(=O)COC(=O)c1c2c(nc3ccccc13)/C(=C/c1cccs1)CC2	-4.5	-0.6	-2.0	1.2	-0.9	3.4
CN(C)c1ccc(-c2sc(Nc3ccccc3)n[n+]2-c2ccc(F)cc2)cc1	-3.2	-17.5	-0.4	-2.1	2.5	-16.1
COc1cc(/C=C2\SC(=Nc3ccccc3)NC2=O)cc(Cl)c1O	-59.6	-8.4	63.0*	-30.5	-13.6	-92.2
Cn1nccc1NC(=O)Nc1cccc(Cl)c1Cl	8.2	-3.1	60.8*	-2.3	3.3	2.8
